Source: PubChem BioAssay
Rows were chosen to be rich in hits. Some 1.4% of all compounds tested hit in one or more screens of this group.
CRFBP-R2 block = CRF-BP/CRF-R2 complex antagonism; HEK293 CRF-R2/CRF-BP, CRF-induced calcium fluorescence; inhibition, % at 11.8 µM; 0.59% of 350,000 active;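 active means inhibition of the ligand-induced calcium signal above about 50% at the single tested concentration, limit read from the data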
CRFBP-R2 agonist = agonists of human CRF-binding protein/CRF-R2 receptor complex. HEK293 CRF-R2/CRF-BP, calcium dye fluorescence (FLIPR); percent of saturating CRF peptide response. activation, % at 13.2 µM. 0.46% of 350,000 active. AID 588473;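 active means activation of at least 50%, plus an integration ratio under a set limit after plate pattern correction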
DDE Tn6 FP inh = inhibitors of Tn6 peptide binding to human fibrin DD(E). P02675. inhibition, % at 8.3 µM. 0.21% of 370,000 active. Fibrin DD(E) TRITC-Tn6 fluorescence polarization displacement. AID 720509;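 active means inhibition above a per-campaign cutoff: mean of compounds within control limits plus 3 SD, cut at about 15% in these data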
Target sequence (P02675 whole entry, looked up): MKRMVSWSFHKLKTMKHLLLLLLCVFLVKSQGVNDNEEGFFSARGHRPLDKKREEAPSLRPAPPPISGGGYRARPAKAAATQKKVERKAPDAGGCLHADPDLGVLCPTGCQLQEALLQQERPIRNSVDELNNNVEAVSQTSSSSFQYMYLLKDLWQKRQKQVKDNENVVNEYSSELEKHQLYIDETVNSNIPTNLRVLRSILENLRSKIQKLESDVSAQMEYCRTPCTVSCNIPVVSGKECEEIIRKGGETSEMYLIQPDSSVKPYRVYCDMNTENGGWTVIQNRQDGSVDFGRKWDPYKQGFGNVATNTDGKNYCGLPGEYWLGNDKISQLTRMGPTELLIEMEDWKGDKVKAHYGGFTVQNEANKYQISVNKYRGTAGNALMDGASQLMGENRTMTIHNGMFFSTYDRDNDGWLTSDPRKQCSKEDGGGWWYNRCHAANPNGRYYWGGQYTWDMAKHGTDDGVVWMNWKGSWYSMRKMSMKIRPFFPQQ
Cardiac RTF inh = cardiac RTF calcium desensitization; inhibition, % at 7.15 µM; AID 493244; P19429+P45379; 0.12% of 340,000 active; IANBD-labeled cardiac RTF, Ca2+ fluorescence;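 active means inhibition above the mean inhibition of all tested compounds plus 3 SD, cut at about 17% in these data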;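 further: assay run at fixed EC70 calcium of 1.6 mM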
DDE Tn7 FP inh = DD(E)-Tn7 binding inhibition, primary FP screen | inhibition, % at 8.3 µM | AID 720508 | 0.13% of 370,000 active | P02675 | FP displacement of FITC-Tn7 peptide from fibrin DD(E); 0% = median of compound wells per plate;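 active means inhibition above the mean of compounds falling within the control limits plus 3 SD of them, cut at about 14% in these data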
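Assay system: Fibrin-DD(E) protein isolated from polymerized human fibrin clots; read-out basis: percent inhibition; medium: Tris/NaCl/CaCl2 buffer, pH 7.8; signal: FP measurement; incubation: 10 min plus 3 h, room temperature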
RTF Ca sens act = increases calcium sensitivity of human cardiac regulated thin filaments; AID 493008; activation, % at 7.2 µM; P19429+P45379; IANBD-labeled TnC RTF fluorescence at EC20 calcium; 0% EC20 calcium, 100% full calcium; 0.24% of 340,000 active;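 active means activation above the mean over all tested compounds plus 3 SD, cut at about 30% in these data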;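 further: rise in fluorescence read as greater calcium sensitivity of cardiac thin filaments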
A number is an active result; – = inactive; · = no result shown; + = active, no number.

SMILES	CRFBP-R2 block	CRFBP-R2 agonist	DDE Tn6 FP inh	Cardiac RTF inh	DDE Tn7 FP inh	RTF Ca sens act
COc1cccc(Cn2cc(COC(=O)NCCc3c[nH]c4ccccc34)nn2)c1	·	·	–	·	–	·
O=C(Nc1nnc(-c2ccc(F)cc2)o1)c1cccc([N+](=O)[O-])c1	–	–	–	–	–	–
O=C(CCC1CCCC1)c1c(O)c2ccccc2oc1=O	66	89	–	–	–	–
Cc1onc(-c2ccccc2Cl)c1C(=O)NCc1ccc(N2CCCC2=O)cc1	57	–	–	–	–	–
C/C=C/C(=O)N1CCC(C(=O)NCC2COc3ccccc3O2)CC1 (stereo not given)	·	·	–	·	–	·
CCOC(=O)c1c(C(F)(F)C(F)(F)C(F)(F)C(F)(F)F)n[nH]c1C	54.2	–	–	–	–	–
COc1cc(Cl)c(C)cc1NC(=O)CSc1ccc(C)cc1	50.0	–	·	–	·	–
Cc1ccc(S(=O)(=O)N2C[C@H]3C(=O)C[C@@H]4C(=O)N(c5ccccc5)C(=O)[C@@H]4[C@@H]3C[C@H]2c2cccc(Cl)c2)cc1	·	·	–	·	–	·
COc1cccc(C2(c3cccc(OC)c3)CC2C(=O)Nc2ccccc2Cl)c1 (stereo not given)	77	–	–	–	–	–
COc1cc2cc(C(c3nnnn3C3CCCC3)N3CCc4ccccc43)c(=O)[nH]c2cc1OC (stereo not given)	–	–	·	–	·	–
Cc1ccc(-n2nnnc2C(Cl)(Cl)c2nnnn2-c2ccc(C)cc2)cc1	–	72	–	–	–	–
CCOC(=O)NC(Nc1sc2c(c1C(=O)OC)CCN(C)C2)(C(F)(F)F)C(F)(F)F	–	–	–	–	–	–
CCOc1cc(/C=N/NC(=O)c2ccccc2OCc2ccc(F)cc2)ccc1O	56	–	–	–	–	–
COC(=O)[C@]12C[C@H](CC(=O)NCCCN3CCCC3=O)C(=O)N(CCC3=CCCCC3)C1=C[C@H](C(C)C)O[C@@H]2C1CC1	·	·	–	·	–	·
C[C@H](CO)N1C[C@H](C)[C@@H](CN(C)S(=O)(=O)c2ccc(C#N)cc2)OCc2cnnn2CCCC1=O	–	–	–	·	–	·
NC(=O)COc1ncn(-c2ccccc2)n1	57	–	–	–	–	–
COc1ccc(NC(=O)NS(=O)(=O)c2ccc(C)cc2)cn1	–	–	–	–	48	348
COc1cccc(NC(=S)NC(C)c2ccc(OC)c(OC)c2)c1 (stereo not given)	–	–	–	–	–	–
O=C1c2cccc3c([N+](=O)[O-])ccc(c23)C(=O)N1c1ccccn1	60.1	–	–	–	–	–
COc1ccc(C(=O)/C=C(\C)Nc2ccc(NC(C)=O)cc2)cc1	–	–	–	–	–	–
CCCCn1c(=NC(C)=O)c(C#N)cc2c(=O)n3cccc(C)c3nc21	–	–	–	–	–	–
O=C(Nc1ccc(OC(=O)c2ccco2)cc1)c1ccco1	–	–	–	–	–	–
CC1(C)CC(=O)C2=C(C1)OC(N)=C(C#N)[C@@H]2c1ccccc1[N+](=O)[O-]	–	–	–	–	–	41
Cc1ccc(S(=O)(=O)Nc2cc(=O)[nH]c(SCC(=O)Nc3cccc(C(F)(F)F)c3)n2)cc1	110	–	–	–	–	–
COc1ccccc1C/C(N)=N/OC(=O)COc1cccc(C)c1C	–	–	–	19	–	–
SMILES	CRFBP-R2 block	CRFBP-R2 agonist	DDE Tn6 FP inh	Cardiac RTF inh	DDE Tn7 FP inh	RTF Ca sens act
Cc1cc(NC(=O)COC(=O)CNC(=O)c2cccs2)c([N+](=O)[O-])cc1C	–	–	–	–	–	–
COc1ccc(-c2c(C(F)(F)F)[nH]n3c(=O)cc(-c4ccccc4)nc23)cc1	70.3	–	–	–	–	–
CCC(CC)NC(=O)O[C@H]1CC[C@@]23CCCN2C(=O)CCC[C@H]3[C@H]1C	·	·	–	·	–	·
COc1ccc(N/N=C(/N=Nc2nc(C)cc(=O)[nH]2)c2ccccc2)cc1	57	–	–	–	–	–
Cc1[nH]n2c(=O)cc(-c3ccc([N+](=O)[O-])cc3)nc2c1-c1ccccc1	–	–	–	–	–	–
COc1cccc(N(C(=O)C2CSC(=O)C2)C(C(=O)NC(C)(C)C)c2ccncc2)c1 (stereo not given)	–	–	–	–	–	–
Cn1c(O)c(/C=N/NC(=O)c2cc3ccccc3cc2O)c2ccccc21	–	117	–	–	–	40
O=C(Nc1nnc(-c2ccc(Cl)cc2)o1)c1nc2ccccc2s1	–	187	–	–	–	–
